Results pooled from the literature.
Protocols differ between the studies behind these lines.
Target: Membrane-associated tyrosine- and threonine-specific cdc2-inhibitory kinase (PKMYT1, Homo sapiens, UniProt Q99640)
Residues used in one study (Q99640 1-499): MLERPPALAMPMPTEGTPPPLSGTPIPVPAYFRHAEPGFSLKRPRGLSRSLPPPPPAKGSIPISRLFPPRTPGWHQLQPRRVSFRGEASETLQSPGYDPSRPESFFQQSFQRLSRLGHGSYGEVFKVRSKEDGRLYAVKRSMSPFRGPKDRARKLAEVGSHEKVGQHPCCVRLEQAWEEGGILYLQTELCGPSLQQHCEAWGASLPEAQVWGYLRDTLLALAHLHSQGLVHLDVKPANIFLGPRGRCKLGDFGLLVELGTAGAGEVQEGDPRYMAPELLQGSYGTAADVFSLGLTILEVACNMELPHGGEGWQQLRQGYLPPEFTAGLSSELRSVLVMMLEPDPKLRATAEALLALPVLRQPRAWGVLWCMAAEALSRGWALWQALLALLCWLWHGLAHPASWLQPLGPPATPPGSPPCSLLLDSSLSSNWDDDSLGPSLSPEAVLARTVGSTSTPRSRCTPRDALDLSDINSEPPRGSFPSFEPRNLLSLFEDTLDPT

Compound | assay | setting | remaining binding [%]
CC(=O)c1c(NS(C)(=O)=O)c2cc(-c3ccc(Cl)cc3)c(-c3ccc(Cl)cc3Cl)nc2n(C)c1=O | cell-free assay, competition with immobilised ligand | 1 µM | 99
C[C@H]1CCN(c2nccc(-c3cnn4ncccc34)n2)C1 | binding | 1 µM | 100
O=C(c1ccc(Nc2ncc(Cl)c(-c3ccc(Cl)s3)n2)cc1)N1CCC(N2CCCC2)CC1 | binding, competition with immobilised ligand | 1 µM | 100
F[C@@H]1CCN(c2nccc(-c3cnn4ncccc34)n2)C1 | binding | 1 µM | 100
COc1cc(-c2cn(C3CCc4ccccc4N(CC(F)(F)F)C3=O)nn2)ccc1-n1ccc(C)n1 (centres unmarked) | cell-free assay, competition with immobilised ligand | 1 µM | 100
c1cncc(-c2cccc(Nc3nccc(NC4CCCCC4)n3)c2)c1 | binding, competition with immobilised ligand | 10 µM | 96
CN(C)c1nccc(-c2cnn3ncccc23)n1 | binding | 1 µM | 100
O=C(NCCCN1CCOCC1)c1ccc(Nc2nccc(-c3cc4ccccc4s3)n2)cc1 | binding, competition with immobilised ligand | 1 µM | 84
CN(c1nccc(-c2cnn3ncccc23)n1)C1CC1 | binding | 1 µM | 88
CS(=O)(=O)N1CCCC(NC(=O)[C@H](CCC2CCCCC2)NC(=O)c2ccc(CNC(=O)c3cnc4ccccn34)cc2)C1 (some centres unmarked) | cell-free assay, competition with immobilised ligand | 0.1 µM | 100
COc1ncc2cc3ccccc3nc2c1C#N | cell-free assay, competition with immobilised ligand | 5 µM | 100
COc1ccnn2ncc(-c3ccnc(N(C)C)n3)c12 | binding | 1 µM | 100
COc1cnc(Nc2cccc(S(N)(=O)=O)c2)nc1N1CCN(c2ccccc2)CC1 | binding, competition with immobilised ligand | 1 µM | 89
O=C1CCc2cc(Nc3cc(OC4CCOCC4)c([N+](=O)[O-])cc3Cl)ccc2N1 | cell-free assay, competition with immobilised ligand | 1 µM | 79
O=C(Nc1c[nH]nc1C(=O)NC1CCNCC1)c1cc(F)cc(F)c1 | binding, competition with immobilised ligand | 1 µM | 83
N[C@@H]1CCN(c2nccc(-c3cnn4ncccc34)n2)C1 | binding | 1 µM | 100
COc1cc(-c2cn(C3CCc4c(F)cccc4N(CC(F)(F)F)C3=O)nn2)ccc1-n1cnc(C)c1 (centres unmarked) | cell-free assay, competition with immobilised ligand | 1 µM | 100
Nc1ncc2c(n1)-c1c([nH]c3ccc(C#CC4CC4)cc13)CCCC2 | binding, competition with immobilised ligand | 1 µM | 98
Cn1nc(C(F)(F)F)cc1-c1cnc(N2CCc3cc(S(=O)(=O)Nc4c(F)cc(Cl)cc4F)cc(N4CCCC4=O)c32)nc1 | cell-free assay, competition with immobilised ligand | 1 µM | 93
O=C(c1ccc(Nc2ncc(Cl)c(-c3cc4ccccc4s3)n2)cc1)N1CCC(N2CCCC2)CC1 | binding, competition with immobilised ligand | 1 µM | 87
